Tests used:
[1] = target: T1, Toll-like receptor 7 (Homo sapiens) (UniProt Q9NYK1); experiment: Activation of human TLR7 expressed in HEK293XL assessed as fold induction of NF-kappaB activity at 50 ug/ml after 18 hrs by reporter gene assay relative to control
T1 sequence (whole entry): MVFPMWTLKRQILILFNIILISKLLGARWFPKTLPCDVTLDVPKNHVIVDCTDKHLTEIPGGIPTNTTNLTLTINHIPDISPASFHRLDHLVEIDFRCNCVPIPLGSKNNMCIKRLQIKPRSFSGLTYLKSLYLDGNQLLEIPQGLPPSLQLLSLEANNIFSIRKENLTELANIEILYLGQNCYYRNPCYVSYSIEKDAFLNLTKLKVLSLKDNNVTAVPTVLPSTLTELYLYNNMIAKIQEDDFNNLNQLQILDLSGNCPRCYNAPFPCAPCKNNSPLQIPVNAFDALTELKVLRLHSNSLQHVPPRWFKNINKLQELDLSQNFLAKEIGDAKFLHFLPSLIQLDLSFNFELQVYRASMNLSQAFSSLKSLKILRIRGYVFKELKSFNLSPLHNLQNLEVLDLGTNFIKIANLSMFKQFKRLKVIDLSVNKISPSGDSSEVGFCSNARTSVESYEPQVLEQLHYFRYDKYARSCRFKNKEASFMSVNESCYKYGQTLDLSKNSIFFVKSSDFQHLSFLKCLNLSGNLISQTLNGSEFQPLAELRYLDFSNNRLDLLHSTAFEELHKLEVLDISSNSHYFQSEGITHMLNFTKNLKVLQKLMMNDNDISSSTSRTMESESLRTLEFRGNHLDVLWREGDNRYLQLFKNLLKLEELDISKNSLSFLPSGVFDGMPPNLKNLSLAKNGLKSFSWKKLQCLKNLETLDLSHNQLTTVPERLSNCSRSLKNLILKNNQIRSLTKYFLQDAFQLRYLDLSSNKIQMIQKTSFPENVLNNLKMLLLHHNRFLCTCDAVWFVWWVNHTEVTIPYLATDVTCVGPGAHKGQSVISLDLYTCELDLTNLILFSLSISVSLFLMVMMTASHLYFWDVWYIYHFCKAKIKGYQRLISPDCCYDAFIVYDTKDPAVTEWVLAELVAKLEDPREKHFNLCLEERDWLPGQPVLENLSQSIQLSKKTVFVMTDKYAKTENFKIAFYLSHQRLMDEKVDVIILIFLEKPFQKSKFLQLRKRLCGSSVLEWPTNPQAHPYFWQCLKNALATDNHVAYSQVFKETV
Procedure, shortened: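 HEK293 cells stably expressing human TLR7 or TLR8, transiently transfected with SEAP reporter plasmid; medium replaced, SIMRA compounds added, 18 h incubation. Supernatant SEAP measured by QuantiBlue; expressed as fold increase in NF-κB activity over PBS control. Tabulated data at 50 μg/mL, representative of three independent experiments.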

Homo sapiens = species: Homo sapiens; experiment: Ratio of human TLR7 activity to human TLR8 activity
Procedure, shortened: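 TLR7/TLR8 ratio computed from fold NF-κB (SEAP reporter) activation in HEK293 cells stably expressing human TLR7 versus TLR8, compounds at 50 μg/mL, 18 h exposure; representative of three independent experiments.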

| fold change (FC) [1] | Ratio (Homo sapiens) | SMILES |
| --- | --- | --- |
| 18.4 | 30.7 | Nc1ccn([C@@H]2O[C@H](COP(=O)(S)O[C@H]3[C@@H](O)[C@H](n4cnc5c(N)ncnc54)O[C@@H]3COP(=O)(S)O[C@H]3[C@@H](O)[C@H](n4cnc5c(N)ncnc54)O[C@@H]3CO)[C@@H](OP(=O)(S)OC[C@H]3O[C@@H](n4ccc(=O)[nH]c4=O)[C@H](O)[C@@H]3OP(=O)(S)OC[C@H]3O[C@@H](n4ccc5c(=O)[nH]c(N)nc54)[C@H](O)[C@@H]3OP(=O)(S)OC[C@H]3O[C@@H](n4cnc5c(N)ncnc54)[C@H](O)[C@@H]3OP(=O)(S)OC[C@H]3O[C@@H](n4cnc5c(N)ncnc54)[C@H](O)[C@@H]3OP(=O)(S)OC[C@H]3O[C@@H](n4ccc5c(=O)[nH]c(N)nc54)[C@H](O)[C@@H]3OP(=O)(S)OC[C@H]3O[C@@H](n4ccc(N)nc4=O)[C@H](O)[C@@H]3OP(=O)(S)OC[C@H]3O[C@@H](n4ccc(=O)[nH]c4=O)[C@H](O)[C@@H]3OP(=O)(S)OC[C@H]3O[C@@H](n4ccc5c(=O)[nH]c(N)nc54)[C@H](O)[C@@H]3OP(=O)(S)OCC(O)COP(=O)(S)O[C@H]3[C@@H](O)[C@H](n4ccc5c(=O)[nH]c(N)nc54)O[C@@H]3COP(=O)(S)O[C@H]3[C@@H](O)[C@H](n4ccc(=O)[nH]c4=O)O[C@@H]3COP(=O)(S)O[C@H]3[C@@H](O)[C@H](n4ccc(N)nc4=O)O[C@@H]3COP(=O)(S)O[C@H]3[C@@H](O)[C@H](n4ccc5c(=O)[nH]c(N)nc54)O[C@@H]3COP(=O)(S)O[C@H]3[C@@H](O)[C@H](n4cnc5c(N)ncnc54)O[C@@H]3COP(=O)(S)O[C@H]3[C@@H](O)[C@H](n4cnc5c(N)ncnc54)O[C@@H]3COP(=O)(S)O[C@H]3[C@@H](O)[C@H](n4ccc5c(=O)[nH]c(N)nc54)O[C@@H]3COP(=O)(S)O[C@H]3[C@@H](O)[C@H](n4ccc(=O)[nH]c4=O)O[C@@H]3COP(=O)(S)O[C@H]3[C@@H](O)[C@H](n4ccc(N)nc4=O)O[C@@H]3COP(=O)(S)O[C@H]3[C@@H](O)[C@H](n4cnc5c(N)ncnc54)O[C@@H]3COP(=O)(S)O[C@H]3[C@@H](O)[C@H](n4cnc5c(N)ncnc54)O[C@@H]3CO)[C@H]2O)c(=O)n1 (stereo partly drawn) |
| 26.8 | 13.4 | Nc1ccn([C@@H]2O[C@H](COP(=O)(S)O[C@H]3[C@@H](O)[C@H](n4cnc5c(N)ncnc54)O[C@@H]3CO)[C@@H](OP(=O)(S)OC[C@H]3O[C@@H](n4ccc5c(=O)[nH]c(N)nc54)[C@H](O)[C@@H]3OP(=O)(S)OC[C@H]3O[C@@H](n4ccc(=O)[nH]c4=O)[C@H](O)[C@@H]3OP(=O)(S)OC[C@H]3O[C@@H](n4ccc5c(=O)[nH]c(N)nc54)[C@H](O)[C@@H]3OP(=O)(S)OC[C@H]3O[C@@H](n4cnc5c(N)nc(N)nc54)[C@H](O)[C@@H]3OP(=O)(S)OC[C@H]3O[C@@H](n4cnc5c(N)ncnc54)[C@H](O)[C@@H]3OP(=O)(S)OC[C@H]3O[C@@H](n4ccc5c(=O)[nH]c(N)nc54)[C@H](O)[C@@H]3OP(=O)(S)OC[C@H]3O[C@@H](n4ccc(N)nc4=O)[C@H](O)[C@@H]3OP(=O)(S)OC[C@H]3O[C@@H](n4ccc(=O)[nH]c4=O)[C@H](O)[C@@H]3OP(=O)(S)OC[C@H]3O[C@@H](n4ccc(=O)[nH]c4=O)[C@H](O)[C@@H]3OP(=O)(S)OCC(O)COP(=O)(S)O[C@H]3[C@@H](O)[C@H](n4ccc(=O)[nH]c4=O)O[C@@H]3COP(=O)(S)O[C@H]3[C@@H](O)[C@H](n4ccc(=O)[nH]c4=O)O[C@@H]3COP(=O)(S)O[C@H]3[C@@H](O)[C@H](n4ccc(N)nc4=O)O[C@@H]3COP(=O)(S)O[C@H]3[C@@H](O)[C@H](n4ccc5c(=O)[nH]c(N)nc54)O[C@@H]3COP(=O)(S)O[C@H]3[C@@H](O)[C@H](n4cnc5c(N)nc(N)nc54)O[C@@H]3COP(=O)(S)O[C@H]3[C@@H](O)[C@H](n4cnc5c(N)nc(N)nc54)O[C@@H]3COP(=O)(S)O[C@H]3[C@@H](O)[C@H](n4ccc5c(=O)[nH]c(N)nc54)O[C@@H]3COP(=O)(S)O[C@H]3[C@@H](O)[C@H](n4ccc(=O)[nH]c4=O)O[C@@H]3COP(=O)(S)O[C@H]3[C@@H](O)[C@H](n4ccc5c(=O)[nH]c(N)nc54)O[C@@H]3COP(=O)(S)O[C@H]3[C@@H](O)[C@H](n4ccc(N)nc4=O)O[C@@H]3COP(=O)(S)O[C@H]3[C@@H](O)[C@H](n4cnc5c(N)ncnc54)O[C@@H]3CO)[C@H]2O)c(=O)n1 (stereo partly drawn) |
| 13.7 | 19.6 | Nc1ccn([C@@H]2O[C@H](COP(=O)(S)O[C@H]3[C@@H](O)[C@H](n4ccc5c(=O)[nH]c(N)nc54)O[C@@H]3COP(=O)(S)O[C@H]3[C@@H](O)[C@H](n4cnc5c(N)ncnc54)O[C@@H]3COP(=O)(S)O[C@H]3[C@@H](O)[C@H](n4cnc5c(N)ncnc54)O[C@@H]3COP(=O)(S)O[C@H]3[C@@H](O)[C@H](n4ccc5c(=O)[nH]c(N)nc54)O[C@@H]3COP(=O)(S)O[C@H]3[C@@H](O)[C@H](n4ccc(=O)[nH]c4=O)O[C@@H]3COP(=O)(S)O[C@H]3[C@@H](O)[C@H](n4ccc(=O)[nH]c4=O)O[C@@H]3COP(=O)(S)O[C@H]3[C@@H](O)[C@H](n4cnc5c(N)ncnc54)O[C@@H]3COP(=O)(S)O[C@H]3[C@@H](O)[C@H](n4cnc5c(N)ncnc54)O[C@@H]3CO)[C@@H](OP(=O)(S)OC[C@H]3O[C@@H](n4ccc(=O)[nH]c4=O)[C@H](O)[C@@H]3OP(=O)(S)OC[C@H]3O[C@@H](n4ccc5c(=O)[nH]c(N)nc54)[C@H](O)[C@@H]3OP(=O)(S)OCC(O)COP(=O)(S)O[C@H]3[C@@H](O)[C@H](n4ccc5c(=O)[nH]c(N)nc54)O[C@@H]3COP(=O)(S)O[C@H]3[C@@H](O)[C@H](n4ccc(=O)[nH]c4=O)O[C@@H]3COP(=O)(S)O[C@H]3[C@@H](O)[C@H](n4ccc(N)nc4=O)O[C@@H]3COP(=O)(S)O[C@H]3[C@@H](O)[C@H](n4ccc5c(=O)[nH]c(N)nc54)O[C@@H]3COP(=O)(S)O[C@H]3[C@@H](O)[C@H](n4cnc5c(N)ncnc54)O[C@@H]3COP(=O)(S)O[C@H]3[C@@H](O)[C@H](n4cnc5c(N)ncnc54)O[C@@H]3COP(=O)(S)O[C@H]3[C@@H](O)[C@H](n4ccc5c(=O)[nH]c(N)nc54)O[C@@H]3COP(=O)(S)O[C@H]3[C@@H](O)[C@H](n4ccc(=O)[nH]c4=O)O[C@@H]3COP(=O)(S)O[C@H]3[C@@H](O)[C@H](n4ccc(=O)[nH]c4=O)O[C@@H]3COP(=O)(S)O[C@H]3[C@@H](O)[C@H](n4cnc5c(N)ncnc54)O[C@@H]3COP(=O)(S)O[C@H]3[C@@H](O)[C@H](n4cnc5c(N)ncnc54)O[C@@H]3CO)[C@H]2O)c(=O)n1 (stereo partly drawn) |
| 6.5 | 21.7 | Nc1ccn([C@@H]2O[C@H](COP(=O)(S)O[C@H]3[C@@H](O)[C@H](n4cnc5c(N)ncnc54)O[C@@H]3COP(=O)(S)O[C@H]3[C@@H](O)[C@H](n4cnc5c(N)ncnc54)O[C@@H]3CO)[C@@H](OP(=O)(S)OC[C@H]3O[C@@H](n4ccc(=O)[nH]c4=O)[C@H](O)[C@@H]3OP(=O)(S)OC[C@H]3O[C@@H](n4ccc5c(=O)[nH]c(N)nc54)[C@H](O)[C@@H]3OP(=O)(S)OC[C@H]3O[C@@H](n4ccc(N)nc4=O)[C@H](O)[C@@H]3OP(=O)(S)OC[C@H]3O[C@@H](n4ccc5c(=O)[nH]c(N)nc54)[C@H](O)[C@@H]3OP(=O)(S)OC[C@H]3O[C@@H](n4cnc5c(N)ncnc54)[C@H](O)[C@@H]3OP(=O)(S)OC[C@H]3O[C@@H](n4ccc(N)nc4=O)[C@H](O)[C@@H]3OP(=O)(S)OC[C@H]3O[C@@H](n4ccc(=O)[nH]c4=O)[C@H](O)[C@@H]3OP(=O)(S)OC[C@H]3O[C@@H](n4ccc(=O)[nH]c4=O)[C@H](O)[C@@H]3OP(=O)(S)OCC(O)COP(=O)(S)O[C@H]3[C@@H](O)[C@H](n4ccc(=O)[nH]c4=O)O[C@@H]3COP(=O)(S)O[C@H]3[C@@H](O)[C@H](n4ccc(=O)[nH]c4=O)O[C@@H]3COP(=O)(S)O[C@H]3[C@@H](O)[C@H](n4ccc(N)nc4=O)O[C@@H]3COP(=O)(S)O[C@H]3[C@@H](O)[C@H](n4cnc5c(N)ncnc54)O[C@@H]3COP(=O)(S)O[C@H]3[C@@H](O)[C@H](n4ccc5c(=O)[nH]c(N)nc54)O[C@@H]3COP(=O)(S)O[C@H]3[C@@H](O)[C@H](n4ccc(N)nc4=O)O[C@@H]3COP(=O)(S)O[C@H]3[C@@H](O)[C@H](n4ccc5c(=O)[nH]c(N)nc54)O[C@@H]3COP(=O)(S)O[C@H]3[C@@H](O)[C@H](n4ccc(=O)[nH]c4=O)O[C@@H]3COP(=O)(S)O[C@H]3[C@@H](O)[C@H](n4ccc(N)nc4=O)O[C@@H]3COP(=O)(S)O[C@H]3[C@@H](O)[C@H](n4cnc5c(N)ncnc54)O[C@@H]3COP(=O)(S)O[C@H]3[C@@H](O)[C@H](n4cnc5c(N)ncnc54)O[C@@H]3CO)[C@H]2O)c(=O)n1 (stereo partly drawn) |

Source: ChEMBL document CHEMBL1154352, “Toll-like receptor 7 selective synthetic oligoribonucleotide agonists: synthesis and structure-activity relationship studies” (J Med Chem, 2009)
